From ChEMBL document CHEMBL1142550, “Thiopyrano[2,3-e]indol-2-ones: angelicin heteroanalogues with potent photoantiproliferative activity” (Bioorg Med Chem, 2008)
The source made the active and inactive calls. No cut-off for these calls is given here.

What was measured:
[1] = tested on: Jurkat; assay: Photocytotoxicity against human JURKAT cells treated 30 mins before 3.75 J/cm'2 UVA irradiation measured after 72 hrs by MTT assay; assay type: functional, cell-based; details: light or radiation study
[2] = tested on: Escherichia coli; assay: Induction of DNA photodamage of Escherichia coli pBR322 exposed to 3.5 J/cm'2 UVA irradiation
In short: (§1)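 pBR322 supercoiled plasmid (100 ng) in 10 mM phosphate buffer pH 7.2 irradiated with UVA (365 nm, 4.0 mW cm⁻²; 3.5 J cm⁻²) at [DNA]/[drug] ratios 1, 2 and 4. Aliquots were then incubated at 37 °C with Fpg or Endo III. Scavenger runs used drug ratio 1 with mannitol 10 mM, GSH 1 mM or NaN₃ 10 mM. Samples were run on 1% agarose in TAE, 70 V, 4 h. Read-out was % form II by densitometry, mean ± SEM of three independent experiments.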

[3] = tested on: HT-1080; assay: Photocytotoxicity against human HT1080 cells treated 30 mins before 2.5 J/cm'2 UVA irradiation measured after 72 hrs by MTT assay; assay type: functional, cell-based; details: HT-1080, light or radiation study
[4] = tested on: Jurkat; assay: Induction of apoptosis in human JURKAT cells assessed as annexin V positive cells treated 30 mins before 2.5 J/cm'2 UVA irradiation measured after 24 hrs by flow cytometry; assay type: functional, cell-based
In short: (§2)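 Jurkat cells were exposed to drug in HBSS pH 7.2 (from DMSO stock) for 30 min at 37 °C, then given UVA 2.5 J cm⁻² (365 nm) at several concentrations. After 24 h, cells were stained with Annexin V-FITC plus propidium iodide and analysed by flow cytometry (ex 488 nm; em 525 nm FITC, 560–680 nm PI).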

[5] = tested on: Jurkat; assay: Induction of apoptosis in human JURKAT cells assessed as lysosomal damage treated 30 mins before 2.5 J/cm'2 UVA irradiation measured after 24 hrs by flow cytometry; assay type: functional, cell-based
In short: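 Jurkat cells were irradiated (2.5 J cm⁻²) with drug at several concentrations. At 24 h cells were stained with acridine orange 5 μg/mL for 15 min at 37 °C, washed, and analysed by flow cytometry (ex 488, em 546 nm).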

[6] = tested on: Escherichia coli; assay: Induction of DNA photodamage of Escherichia coli pBR322 exposed to 3.5 J/cm'2 UVA irradiation in presence of reduced glutathione; in short: as §1
[7] = tested on: Jurkat; assay: Induction of apoptosis in human JURKAT cells supernatant assessed as lipid peroxidation treated 30 mins before 2.5 J/cm'2 UVA irradiation measured after 24 hrs by thiobarbituric acid assay; assay type: functional, cell-based
In short: (§3)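 Cells were grown 2 days to confluence, then irradiated in HBSS with drug 10 μM at varied UVA doses. At 24 h, the TBA test was run on supernatant and on cell homogenates. Malonaldehyde was quantified against a 1,1,3,3-tetraethoxypropane standard and expressed as nmol TBARS per total protein.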

[8] = tested on: LoVo; assay: Photocytotoxicity against human LoVo cells at 1.25 uM treated 30 mins before 2.5 J/cm'2 UVA irradiation measured after 72 hrs by MTT assay in presence of N-N'-dimethylthiourea; assay type: functional, cell-based
In short: (§4)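 LoVo cells were seeded at 5×10³ per well in Ham's F12/10% FCS. Drug 1.25 μM was given with an additive: BHA 10⁻⁵ M, DMTU 1 mM, GSH 1 mM or NaN₃ 10 mM. After 30 min in HBSS at 37 °C, cells received UVA 2.5 J cm⁻², and MTT viability was read 72 h later.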

[9] = Photocytotoxicity against human NCTC 2544 cells treated 30 mins before 3.75 J/cm'2 UVA irradiation measured after 72 hrs by MTT assay; assay type: functional, cell-based; details: NCTC-2544, light or radiation study
[10] = tested on: Nucleic Acid; assay: Induction of DNA photodamage of salmon testes DNA assessed as DNA intercalation by circular dichroism; assay type: nucleic-acid assay; details: Salmonidae
In short: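 Circular dichroism of salmon testes DNA (2 μM) with ligand at ligand/DNA ratios 0.02 and 0.04 in phosphate buffer. Spectra are the average of 4 scans.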

[11] = tested on: HT-1080; assay: Photocytotoxicity against human HT1080 cells treated 30 mins before 3.75 J/cm'2 UVA irradiation measured after 72 hrs by MTT assay; assay type: functional, cell-based; details: HT-1080, light or radiation study
[12] = tested on: Jurkat; assay: Induction of apoptosis in human JURKAT cells assessed as increase in reactive oxygen species release treated 30 mins before 2.5 J/cm'2 UVA irradiation measured after 24 hrs by hydroethidine staining; assay type: functional, cell-based
In short: (§5)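 Jurkat cells were irradiated (UVA 2.5 J cm⁻²) with drug at several concentrations. At 24 h they were resuspended in HBSS with hydroethidine 0.1 μM, DCFDA 2.5 μM or NAO 5.0 μM for 30 min at 37 °C. Flow cytometry used ex 488 nm, em 585 nm (HE) or 530 nm (DCFDA, NAO). Values are means ± SEM, n=3.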

[13] = tested on: Jurkat; assay: Photocytotoxicity against human JURKAT cells treated 30 mins before 2.5 J/cm'2 UVA irradiation measured after 72 hrs by MTT assay; assay type: functional, cell-based; details: light or radiation study
[14] = tested on: Jurkat; assay: Induction of necrosis in human JURKAT cell sat 5.0 uM treated 30 mins before 2.5 J/cm'2 UVA irradiation measured after 24 hrs; assay type: functional; in short: as §2
[15] = tested on: LoVo; assay: Photocytotoxicity against human LoVo cells at 1.25 uM treated 30 mins before 2.5 J/cm'2 UVA irradiation measured after 72 hrs by MTT assay in presence of sodium azide; assay type: functional, cell-based; in short: as §4
[16] = tested on: Escherichia coli; assay: Induction of DNA photodamage of Escherichia coli pBR322 exposed to 3.5 J/cm'2 UVA irradiation in presence of endonuclease 3; in short: as §1
[17] = tested on: Escherichia coli; assay: Induction of DNA photodamage of Escherichia coli pBR322 exposed to 3.5 J/cm'2 UVA irradiation in presence of formamidopyrimidine DNA glycosylase; in short: as §1
[18] = tested on: Jurkat; assay: Induction of apoptosis in human JURKAT cells assessed as increase in reactive oxygen species release treated 30 mins before 2.5 J/cm'2 UVA irradiation measured after 24 hrs by DCFDA staining; assay type: functional, cell-based; in short: as §5
[19] = Photocytotoxicity against human NCTC 2544 cells treated 30 mins before 2.5 J/cm'2 UVA irradiation measured after 72 hrs by MTT assay; assay type: functional, cell-based; details: NCTC-2544, light or radiation study
[20] = tested on: Jurkat; assay: Induction of apoptosis in human JURKAT cells assessed as increase in cardiolipin oxidation treated 30 mins before 2.5 J/cm'2 UVA irradiation measured after 24 hrs by N-nonyl acridine orange staining; assay type: functional, cell-based; in short: as §5
[21] = tested on: Jurkat; assay: Induction of apoptosis in human JURKAT cells assessed as caspase 3 activation treated 30 mins before 2.5 J/cm'2 UVA irradiation measured after 24 hrs by colorimetric assay
[22] = tested on: LoVo; assay: Photocytotoxicity against human LoVo cells at 1.25 uM treated 30 mins before 2.5 J/cm'2 UVA irradiation measured after 72 hrs by MTT assay in presence of 2,6-di-t-butylhydroxyanisole; assay type: functional, cell-based; in short: as §4
[23] = tested on: LoVo; assay: Photocytotoxicity against human LoVo cells at 1.25 uM treated 30 mins before 2.5 J/cm'2 UVA irradiation measured after 72 hrs by MTT assay in presence of reduced glutathione; assay type: functional, cell-based; in short: as §4
[24] = tested on: Jurkat; assay: Induction of apoptosis in human JURKAT cells assessed as reduction in mitochondrial membrane potential at 5 uM treated 30 mins before 2.5 J/cm'2 UVA irradiation measured after 24 hrs by flow cytometry; assay type: functional, cell-based
In short: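 Jurkat cells were treated with drug at 5 μM and UVA 2.5 J cm⁻², then sampled at different times after irradiation. Cells were resuspended in HBSS with JC-1 2.5 μM for 10 min at 37 °C, then analysed by flow cytometry. Values are mean ± SEM of three experiments.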

[25] = tested on: Erythrocyte; assay: Induction of protein photodamage of human erythrocyte ghost plasmatic membrane assessed as disappearance of the spectrin subunit bands at 10 uM treated 30 mins before 2.5 J/cm'2 UVA irradiation by electrophoresis; assay type: cell-based
In short: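 Erythrocyte ghost membranes (1.0 mg/ml protein) were irradiated with drug at increasing UVA doses.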

[26] = tested on: Escherichia coli; assay: Induction of DNA photodamage of Escherichia coli pBR322 exposed to 3.5 J/cm'2 UVA irradiation in presence of mannitol; in short: as §1
[27] = tested on: Jurkat; assay: Induction of apoptosis in human JURKAT cells homogenate assessed as lipid peroxidation treated 30 mins before 2.5 J/cm'2 UVA irradiation measured after 24 hrs by thiobarbituric acid assay; assay type: functional, cell-based; in short: as §3
[28] = tested on: Jurkat; assay: Induction of apoptosis in human JURKAT cells assessed as decrease in intracellular GSH levels treated 30 mins before 2.5 J/cm'2 UVA irradiation measured after 24 hrs by flow cytometry; assay type: functional, cell-based
In short: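 Jurkat cells were irradiated (2.5 J cm⁻²) with drug at several concentrations. At 24 h cells were harvested and incubated with monobromobimane 50 μM for 10 min at 37 °C. GS-mBBr was measured by flow cytometry (ex 354, em 450). Values are mean ± SEM, n=3.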

[29] = tested on: Escherichia coli; assay: Induction of DNA photodamage of Escherichia coli pBR322 exposed to 3.5 J/cm'2 UVA irradiation in presence of sodium azide; in short: as §1
[30] = tested on: Nucleic Acid; assay: Induction of DNA photodamage of salmon testes DNA assessed as DNA intercalation by linear dichroism; assay type: nucleic-acid assay; details: Salmonidae
In short: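 Linear dichroism in a flow cell with salmon testes DNA at 2.27 mM in phosphate buffer, ligand/DNA r = 0, 0.02 and 0.04. Absorbance spectra were recorded alongside.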

[31] = tested on: LoVo; assay: Photocytotoxicity against human LoVo cells treated 30 mins before 3.75 J/cm'2 UVA irradiation measured after 72 hrs by MTT assay; assay type: functional, cell-based; details: light or radiation study
[32] = tested on: LoVo; assay: Photocytotoxicity against human LoVo cells treated 30 mins before 2.5 J/cm'2 UVA irradiation measured after 72 hrs by MTT assay; assay type: functional, cell-based; details: light or radiation study
[33] = tested on: HL-60; assay: Photocytotoxicity against human HL-60 cells treated 30 mins before 3.75 J/cm'2 UVA irradiation measured after 72 hrs by MTT assay; assay type: functional, cell-based; details: HL-60, light or radiation study
[34] = tested on: HL-60; assay: Photocytotoxicity against human HL-60 cells treated 30 mins before 2.5 J/cm'2 UVA irradiation measured after 72 hrs by MTT assay; assay type: functional, cell-based; details: HL-60, light or radiation study

Cc1cc2c3sc(=O)ccc3ccc2n1C
IC50 [1]: 0.2 µM
Activity [2]: inactive
IC50 [3]: 0.9 µM
Activity [4]: Dose-dependent effect
Activity [5]: Active
Activity [6]: inactive
Activity [7]: Active
Activity [8]: inactive
IC50 [9]: 1.6 µM
Activity [10]: inactive
IC50 [11]: 0.6 µM
Activity [12]: Active
IC50 [13]: 0.5 µM
Activity [14]: 2%
Activity [15]: Active
Activity [16]: Active
Activity [17]: Active
Activity [18]: Active
IC50 [19]: 2.1 µM
Activity [20]: Active
Activity [21]: Active
Activity [22]: inactive
Activity [23]: inactive
Activity [24]: Active
Activity [25]: Active
Activity [26]: inactive
Activity [27]: Active
Activity [28]: Dose-dependent effect
Activity [29]: inactive
Activity [30]: inactive

COc1c2occc2cc2ccc(=O)oc12 [METHOXSALEN]
IC50 [9]: 0.9 µM
IC50 [11]: 1.9 µM
IC50 [13]: 1.2 µM
IC50 [19]: 5.5 µM

Cc1cc2c3sc(=O)ccc3ccc2n1-c1ccccc1
IC50 [1]: 3.5 µM
IC50 [3]: 5.4 µM
IC50 [31]: 4.2 µM
IC50 [9]: 14.8 µM
IC50 [11]: 2 µM
IC50 [13]: 2.5 µM
IC50 [32]: 5.1 µM
IC50 [33]: 1.3 µM
IC50 [19]: 17 µM
IC50 [34]: 2.6 µM

Cc1cc2c(n1C)CCc1ccc(=O)sc1-2
IC50 [1]: > 10 µM
IC50 [3]: > 20 µM
IC50 [31]: > 20 µM
IC50 [9]: > 20 µM
IC50 [11]: > 20 µM
IC50 [13]: > 10 µM
IC50 [32]: > 20 µM
IC50 [33]: > 10 µM
IC50 [19]: > 20 µM
IC50 [34]: > 10 µM

Cc1cc2c(n1-c1ccccc1)CCc1ccc(=O)sc1-2
IC50 [1]: 3.5 µM
IC50 [3]: 11 µM
IC50 [31]: 12.3 µM
IC50 [9]: > 20 µM
IC50 [11]: 10.5 µM
IC50 [13]: 4.2 µM
IC50 [32]: > 20 µM
IC50 [33]: 2.7 µM
IC50 [19]: > 20 µM
IC50 [34]: 6.2 µM

Cc1cc2c(n1S(=O)(=O)c1ccccc1)CCc1ccc(=O)sc1-2
IC50 [1]: 5 µM
IC50 [3]: > 20 µM
IC50 [31]: > 20 µM
IC50 [9]: > 20 µM
IC50 [11]: > 20 µM
IC50 [13]: 7.3 µM
IC50 [32]: > 20 µM
IC50 [33]: > 10 µM
IC50 [19]: > 20 µM
IC50 [34]: > 10 µM

Cc1cc2c(n1Cc1ccccc1)CCc1ccc(=O)sc1-2
IC50 [1]: 2.2 µM
IC50 [3]: 11.2 µM
IC50 [9]: > 20 µM
IC50 [11]: 9.8 µM
IC50 [13]: 4 µM
IC50 [32]: > 20 µM
IC50 [19]: > 20 µM
IC50 [34]: 4 µM

O=c1ccc2ccc3occc3c2o1 [ANGELICIN]
IC50 [9]: 1.5 µM
IC50 [13]: 0.9 µM
IC50 [19]: 4.2 µM
